CHRM5 PAM – potentiates acetylcholine response at human M5 receptor. P08912. CHO-K1 hM5, Fluo-8 calcium, ACh EC20 PAM; 0% = ACh EC20, 100% = ACh EC100. 0.3% of 360,000 active. activation, % at 3 µM;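 active means activation above the run cutoff, the mean activation of all test compounds plus 3 SD, cut at about 18% in these data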
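Replicates: One well per compound, no replicates | System: Human M5 receptor in CHO-K1 cells | Benchmarks: Low control EC20 acetylcholine (0%), high control EC100 acetylcholine (100%) | Probe or stimulus: Acetylcholine, EC20 level | Times: Fluo-8 loading 80 min at 37 °C plus 30 min room temperature | Signal: Intracellular calcium via Fluo-8 fluorescence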
M4 ag – CHRM4 agonism in calcium assay. P08173. CHO-K1 hM4/Gqi5, Fluo-8 calcium fluorescence; vehicle 0%, full acetylcholine response 100%. activation, % at 3 µM. 0.14% of 360,000 active;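 active means activation above the run mean over all test wells plus 3 SD, cut at about 32% in these data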;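 further: peak over basal fluorescence ratio per well then scaled between controls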
Target sequence (P08173 whole entry, looked up): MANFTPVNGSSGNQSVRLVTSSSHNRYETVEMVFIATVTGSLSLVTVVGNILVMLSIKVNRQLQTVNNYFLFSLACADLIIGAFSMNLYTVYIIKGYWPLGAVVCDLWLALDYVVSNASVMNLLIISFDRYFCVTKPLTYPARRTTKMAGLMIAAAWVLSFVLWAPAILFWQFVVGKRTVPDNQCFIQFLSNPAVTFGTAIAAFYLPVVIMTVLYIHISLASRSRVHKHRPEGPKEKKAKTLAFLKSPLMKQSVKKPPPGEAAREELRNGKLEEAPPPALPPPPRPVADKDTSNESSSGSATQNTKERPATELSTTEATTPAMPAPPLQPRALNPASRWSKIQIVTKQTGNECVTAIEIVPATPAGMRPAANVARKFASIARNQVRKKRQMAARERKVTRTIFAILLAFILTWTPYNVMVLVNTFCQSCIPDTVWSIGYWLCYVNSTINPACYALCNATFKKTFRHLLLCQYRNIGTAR
CHRM5 agonist – agonists of human muscarinic M5 receptor (CHRM5); P08912; CHO-K1 hM5 cells, Fluo-8 calcium fluorescence; 0% DMSO wells, 100% maximal acetylcholine response; activation, % at 3 µM; 0.19% of 360,000 active; AID 624037;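 active means activation above the run's mean over test compounds plus 3 SD, cut at about 23% in these data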;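 further: signal is peak over basal fluorescence ratio across the kinetic read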
CHRM4 antagonist – CHRM4 antagonism in calcium assay. P08173. CHO-hM4 cells, ACh EC80, Fluo-8 calcium fluorescence. inhibition, % at 3 µM. 0.73% of 360,000 active. AID 624125;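 active means inhibition above its plate's cutoff, the mean inhibition of sample wells plus 3 SD, cut at about 27% in these data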
M4 PAM – potentiates acetylcholine response at human M4 receptor; 0.4% of 360,000 active; activation, % at 3 µM; AID 624126; CHO-K1 hM4/Gqi5, Fluo-8 calcium fluorescence, ACh EC20; 0% = ACh EC20, 100% = maximal ACh; P08173;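 active means activation above its plate's cutoff, the mean activation of sample wells plus 3 SD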
M5 antag – CHRM5 antagonism in calcium assay; P08912; CHO-hM5 cells, Fluo-8 calcium fluorescence, ACh EC80; inhibition, % at 3 µM; 0.59% of 360,000 active;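 active means inhibition above a per-plate cutoff, the mean of that plate's test compounds plus 3 SD, cut at about 27% in these data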
Each line names hits and unclear results; the compound was inactive in the other large screens; ! = not confirmed by another sample. An excerpt weighted towards active compounds, which were near 1.9% of everything screened.

CN(C)S(=O)(=O)N1CCC(Oc2ccc(C(=O)NCC(C)(C)CO)cc2)CC1	none
COc1ccccc1-n1cnc2cc(NCc3ccccn3)ccc21	CHRM4 antagonist 41.5
Cc1occc1C(=O)Nc1sc2c(c1C(N)=O)CCC(C(C)(C)C)C2 (stereo unspecified)	M4 PAM 29
COc1ccc(C(CNc2ncnc3sc(C)c(C)c23)N(C)C)cc1 (stereo unspecified)	none
Brc1ccc(CN2CCN(c3ccccn3)CC2)s1	M4 PAM 29
COc1ccc(-n2c(C)c(C)c3c(NCCN(C)C)ncnc32)cc1	CHRM5 PAM 29.2
O=C(NCC1CCCO1)c1cccc(NS(=O)(=O)c2ccc(Br)cc2)c1 (stereo unspecified)	none
COc1cc(CNCc2ccccn2)ccc1OCc1ccc(Cl)cc1Cl	CHRM4 antagonist 33
Cc1cccc(C(=O)NC(=S)NNC(=O)Cc2ccccc2)c1	none
OC(COC(c1ccccc1)c1ccccc1)CN1CCCCC1 (stereo unspecified)	none
CCCC(CCC)C(=O)OC1C[C@H]2CC[C@@H](C1)[N+]2(C)C (stereo partly specified)	CHRM4 antagonist 99.1, M5 antag 97.8
Cc1c(C(=O)NCc2ccc3c(c2)OCO3)oc2ccc(S(=O)(=O)N3CCCC3)cc12	none
Cc1ccc(OCC(=O)OCC(=O)Nc2sccc2C(N)=O)cc1C	M5 antag 32
COc1ccccc1-c1c(C(F)(F)F)oc2cc(OC(=O)c3ccc([N+](=O)[O-])cc3)ccc2c1=O	M4 PAM 21.2
CCOC(=O)N1CCC(N(CCN(C)C)C(=S)Nc2ccccc2OCC)CC1	CHRM5 PAM 37.6
COc1ccc(OC)c(NC(=O)CC2C(=O)NCCN2C(=O)c2ccccc2)c1 (stereo unspecified)	none
O=C1COc2ccccc2C(c2nc3ccccc3[nH]2)N1C1CC1 (stereo unspecified)	none
CC1CN(C(=S)Nc2ccccc2C(F)(F)F)CC(C)O1 (stereo unspecified)	none
NCC1OC(n2cnc3c(N)ncnc32)CC1O (stereo unspecified)	none
COc1ccc(CCNC(=O)C(=O)NCc2ccc(Cl)cc2)cc1OC	none
COc1ccc(CN2C(=O)c3ccccc3C2C(=O)NC2CCCCCC2)c(OC)c1 (stereo unspecified)	none
O=C(c1ccc(Cl)cc1)C1CCCN(Cc2cnn(-c3ccccc3)c2)C1 (stereo unspecified)	none
O=C(CNS(=O)(=O)c1ccc(F)cc1)N1CCN(c2ccccc2)CC1	CHRM4 antagonist 27
CN(c1ccccc1)c1ccc(/C=C/[N+](=O)[O-])cc1	CHRM5 agonist 44.1, CHRM4 antagonist 36.4, M5 antag 70.6
CCOC(=O)C(C(=O)Nc1ccccc1)C1CCCCC1 (stereo unspecified)	none
O=C(O)C1CCN(C(=O)c2ccccc2C(=O)N2CCC(C(=O)O)CC2)CC1	none
CCC(C)c1ccccc1NC(=O)COc1ccc(-n2cnnn2)cc1 (stereo unspecified)	M4 PAM 20
C=CCn1c(SCC(=O)Nc2ccccc2C)nc(O)cc1=O	none
Cc1onc(-c2ccccc2)c1C(=O)NNC(=S)NC(=O)c1ccc(Br)cc1	M4 ag 60.6, CHRM5 agonist 34.6
O=C(c1[nH]c(C(F)(F)F)nc1-c1ccccc1)N1CCN(c2ccccc2)CC1	none
CCCC(C)C(=O)Nc1ccc(S(N)(=O)=O)cc1 (stereo unspecified)	M4 PAM 23
Cc1ccc(C(=O)N2CCN(c3ccc(N4CCOCC4)nn3)CC2)cc1C	M4 PAM 18.2
CN1/C(=C/C=C(C#N)C#N)C(C)(C)c2ccccc21	none
Cc1c(O)c(S(=O)c2ccccc2)c(=O)n(-c2ccccc2)c1-c1ccccc1 (stereo unspecified)	none
COc1cccc(NC(=O)CN(C)C(=O)c2cc(-c3ccccc3)nn2-c2ccccc2)c1	M4 PAM 18
CC(C)(C)n1nnnc1C(c1cccs1)N(Cc1cccnc1)Cc1ccco1 (stereo unspecified)	M5 antag 70.0
CCN(CC)CCN(C(=O)c1ccc2c(c1)OCCO2)c1nc2cc(C)cc(C)c2s1	M4 PAM 18
Cc1c(C(=O)NCc2ccc3c(c2)OCO3)sc(=O)n1Cc1ccc(-c2ccccc2)cc1	none
Cc1cnc(C(=O)OCC(=O)Nc2ccc(OCc3ccccc3)cc2)cn1	none
CCCCOc1ccc(C(=O)Nc2cccc(C)n2)cc1	CHRM4 antagonist 93.8
O=C(O)c1cccc2c1C(=O)N(Cc1ccncc1)C2	M4 PAM 32
Cc1cccc2c1N(CCOc1ccc(C(C)(C)C)cc1)C(=O)C2=O	CHRM5 agonist 27
CCC1NC(=O)c2cccnc2-n2c1nc1ccc(OC)cc1c2=O (stereo unspecified)	none
COc1cc(/C=N\NC(=O)CC(=O)NCCc2ccccc2)ccc1O	none
Cc1sc2ncnc(N3CCN(CCOc4ccc(Cl)cc4)CC3)c2c1C	M5 antag 32
FC(F)Oc1ccc(NC(=S)NCc2ccccc2)cc1	none
S=c1[nH]nc(-c2cccnc2)n1C1CCCCC1	M4 PAM 25.8
CCC[N+]1(CC#CCC(c2ccccc2)c2ccccc2)CCCCC1	CHRM4 antagonist 27
CN(C)CCN(C(=O)c1ccc(C(=O)c2ccccc2)cc1)c1nc2cc3c(cc2s1)OCCO3	none
COc1ccc(CCn2c(C3CCCCC3)nc3c(c(=O)c4ccccc4n3C)c2=O)cc1	M4 ag 45.1
COC(=O)C[C@H]1C=C[C@H](NS(=O)(=O)c2cn(C)cn2)[C@@H](CO)O1	none
CCOc1ccc(CCNC(=O)CCNS(=O)(=O)c2ccc(Br)cc2)cc1OCC	none
CCN1CCN(Cc2ccc(C(=O)Nc3ccc(C)c(NCc4cnc(NC(=O)OC)cn4)c3)cc2C(F)(F)F)CC1	CHRM4 antagonist 33!
OC[C@@H]1CN(Cc2ccccc2)C[C@H](n2cnc3c(NCc4ccco4)ncnc32)O1	none
O=C(/C=C/c1cccc(F)c1)Nc1ccc(S(=O)(=O)N2CCOCC2)cc1	CHRM5 PAM 19
COc1ccc(CCC(C)NC2C3CC4CC(C3)CC2C4)cc1 (stereo unspecified)	CHRM4 antagonist 66.1
CCOc1cc(CNCCc2ccc(S(N)(=O)=O)cc2)cc(Cl)c1OCc1ccccc1	CHRM4 antagonist 46
Cc1ccc(S(=O)(=O)N2CCC(C)CC2)cc1[N+](=O)[O-]	none
Cc1ccc(C)c(N2CCN(C(=O)C(Cc3ccccc3)n3cccc3)CC2)c1 (stereo unspecified)	CHRM5 agonist 41.7
O=S(=O)(Nc1ccc(S(=O)(=O)N2CCCC2)cc1)c1ccc(F)cc1	none
Nc1nonc1C(=O)NCCNC(=O)c1cccc(Cl)c1	none
COCCNC(=O)C(c1ccc(C)o1)N(Cc1ccc(F)cc1)C(=O)Cn1nnc2ccccc21 (stereo unspecified)	CHRM5 PAM 22
O=C1C=CC2C3C(=O)N(c4ccccc4)C(=O)C3C1N2Cc1ccccc1 (stereo unspecified)	CHRM4 antagonist 31
COC(=O)c1c(C(=O)OC)c2c(-c3ccccc3)cc3cccc1n32	M5 antag 31.7
O=C(NCc1ccco1)c1cccc(NS(=O)(=O)c2ccccc2F)c1	CHRM5 PAM 18.8
COc1ccc(C)cc1NC(=O)CSc1nnc2ccc(-c3ccncc3)nn12	CHRM4 antagonist 27
